ChEMBL document CHEMBL3407437, “Antibacterial drug leads: DNA and enzyme multitargeting” (J Med Chem, 2015)
In brackets after ≈: the same amount, converted by molar mass.

Assays:
[1] = Inhibition of Escherichia coli UPPS using FPP/IPP as substrate by spectrophotometry
[2] = Inhibition of Staphylococcus aureus UPPS using FPP/IPP as substrate by spectrophotometry
How it was run: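 Continuous spectrophotometric assay following UPPS-catalysed condensation of FPP with IPP. IC50 from fit of inhibition data to rectangular hyperbolic dose-response function.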

Escherichia coli = experiment: Antimicrobial activity against Escherichia coli K-12 after 3 hrs by broth microdilution method; type: functional, organism-based; details: K-12, 3 h
Staphylococcus aureus [3] = experiment: Antimicrobial activity against Staphylococcus aureus Newman after 9 hrs by spectrophotometry; type: functional, organism-based
[4] = Binding affinity to DNA dodecamer complex (CGCGAATTCGCG)2 (unknown origin) assessed as change in melting temperature by differential scanning calorimetry
[5] = Inhibition of Staphylococcus aureus UPPS
How it was run: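 Continuous spectrophotometric assay following UPPS-catalysed condensation of FPP with IPP. Reaction contained 400 µM MESG, 25 µM IPP, 2.5 µM FPP, […] pH 7.5, 0.01% Triton X-100 and 1 mM MgCl2. IC50 from fit of inhibition data to rectangular hyperbolic dose-response function.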

Staphylococcus aureus [6] = experiment: Antimicrobial activity against Staphylococcus aureus; type: functional
Staphylococcus aureus [7] = experiment: Antimicrobial activity against Staphylococcus aureus assessed as fractional Inhibitory concentration index; type: functional
[8] = Inhibition of FPPS (unknown origin)

| Compound | IC50 [1] | IC50 [2] | EC50 (Escherichia coli) | EC50 (Staphylococcus aureus [3]) | ΔTm [4] | IC50 [5] | MIC (Staphylococcus aureus [6]) | fractional inhibitory concentration index (FICI) (Staphylococcus aureus [7]) | IC50 [8] |
| --- | --- | --- | --- | --- | --- | --- | --- | --- | --- |
| C(=C\c1cc2ccc(C3=NCCN3)cc2[nH]1)/c1cc2ccc(C3=NCCN3)cc2[nH]1 | 12 µM | 5.1 µM | 1.2 µM | 0.11 µM | 20 °C | – | – | – | – |
| c1cc2cc(-c3ccc(-c4cc5ccc(C6=NCCN6)cc5[nH]4)cc3)[nH]c2cc1C1=NCCN1 | 0.36 µM | 1.7 µM | 0.33 µM | 0.029 µM | 16 °C | – | – | – | – |
| O=C(Nc1cccc(O[C@@H]2O[C@H](CO)[C@@H](O)[C@H](O)[C@H]2O)c1)c1ccc(-c2ccc(C(=O)Nc3cccc(C4=NCCN4)c3)cc2)cc1 | 380 µM | 530 µM | > 1500 µM | 570 µM | 5.8 °C | – | – | – | – |
| S=C(Nc1cccc(C2=NCCN2)c1)c1ccc(-c2ccc(C(=S)Nc3cccc(C4=NCCN4)c3)cc2)cc1 | 9.2 µM | 3.5 µM | 58 µM | 3 µM | 7.1 °C | – | – | – | – |
| O=P(O)(O)C(O)(Cc1cccc(-c2cccc(NS(=O)(=O)c3cccc(S(=O)(=O)Nc4cccc(-c5cccc(CC(O)(P(=O)(O)O)P(=O)(O)O)c5)c4)c3)c2)c1)P(=O)(O)O | 0.36 µM | 0.39 µM | > 1500 µM | 100 µM | -1 °C | – | – | – | – |
| O=C(Nc1cccc(C2=NCCCN2)c1)c1ccc(-c2ccc(C(=O)Nc3cccc(C4=NCCCN4)c3)cc2)cc1 | 5.5 µM | 4.5 µM | 0.66 µM | 0.23 µM | 10 °C | – | – | – | – |
| O=C(Nc1cccc(Oc2ccccc2)c1)c1ccc(-c2ccc(C(=O)Nc3cccc(C4=NCCN4)c3)cc2)cc1 | 11 µM | 5.7 µM | > 1500 µM | 10 µM | 0.6 °C | – | – | – | – |
| CCCCCCOc1cccc(NC(=O)c2ccc(-c3ccc(C(=O)Nc4cccc(C5=NCCN5)c4)cc3)cc2)c1 | 25 µM | 8.9 µM | > 1500 µM | 280 µM | 0.7 °C | – | – | – | – |
| NCCc1cc(Br)cc(C#Cc2cccc(C#Cc3cc(Br)cc(CCN)c3)c2)c1 | 6.1 µM | 1.4 µM | 0.97 µM | 7.6 µM | -0.1 °C | – | – | – | – |
| c1cc2cc(-c3ccc(-c4cc5ccc(C6=NCCCN6)cc5[nH]4)cc3)[nH]c2cc1C1=NCCCN1 | 0.68 µM | 0.47 µM | 0.24 µM | 0.028 µM | 24 °C | – | – | – | – |
| Cn1cc(NC(=O)c2cc(NC(=O)CNC(=N)N)cn2C)cc1C(=O)NCCC(=N)N [NETROPSIN] | 1400 µM | 1000 µM | 570 µM | 11 µM | 16 °C | – | – | – | – |
| N=C(N)c1ccc(OCCCCCOc2ccc(C(=N)N)cc2)cc1 [PENTAMIDINE] | 400 µM | 240 µM | 12 µM | 4.2 µM | 2.7 °C | – | – | – | – |
| COc1cccc(NC(=O)c2ccc(-c3ccc(C(=O)Nc4cccc(C5=NCCN5)c4)cc3)cc2)c1 | 9.4 µM | 2.1 µM | 570 µM | 7.7 µM | 5.2 °C | – | – | – | – |
| O=C(Nc1cccc(C2=NCCN2)c1)c1ccc(-c2ccc(C(=O)Nc3cccc(C4=NCCN4)c3)cc2)cc1 | – | – | – | – | 11 °C | 0.1 µM | 0.25 mg/L (≈ 0.473 µM) | 0.25 | 2 µM |
| OC[C@H]1O[C@@H](Oc2cccc(C#Cc3ccc(C#Cc4cccc(C5=NCCN5)c4)cc3)c2)[C@H](O)[C@@H](O)[C@@H]1O | 14 µM | 5.6 µM | 900 µM | 380 µM | -1.2 °C | – | – | – | – |
| O=C(Nc1ccc(C2=NCCN2)cc1)c1ccc(C(=O)Nc2ccc(C3=NCCN3)cc2)c([N+](=O)[O-])c1 | 4.8 µM | 4.9 µM | 14 µM | 28 µM | 3.9 °C | – | – | – | – |
